What was measured:
[1] = molecular target: T1, Sodium-dependent dopamine transporter (Homo sapiens, UniProt Q01959); assay: Affinity was evaluated using [3H]WIN-35428 (radioligand) on Cloned human Dopamine transporter expressed in HEK cells; format: cell-based, HEK293
[2] = molecular target: Sodium-dependent serotonin transporter (Homo sapiens, UniProt P31645); assay: Affinity was evaluated using [3H]citalopram (radioligand) on human serotonin transporter expressed in HEK cells; format: cell-based, HEK293
[3] = molecular target: Sodium-dependent dopamine transporter (Rattus norvegicus, UniProt P23977); assay: IC50 value was evaluated using [3H]WIN-35428 (radioligand) on Dopamine transporter in rat striatum.; format: tissue-based
[4] = molecular target: T1, Sodium-dependent dopamine transporter; assay: Affinity was evaluated using [3H]DA (radioligand) on Cloned human Dopamine transporter expressed in HEK cells; format: cell-based, HEK293
Method in brief: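 HEK-293 cells stably expressing cloned hDAT, suspended intact; preincubated with inhibitor 15 min at room temperature in pH 7.4 Na phosphate/NaCl/KCl/MgSO4/glucose/CaCl2 buffer with 0.1 mM tropolone, then [3H]dopamine added for 8 min more; ended with ice-cold buffer. Compounds from DMSO stocks, 0.5% final DMSO, at least five concentrations.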

[5] = molecular target: Sodium-dependent serotonin transporter (Rattus norvegicus, UniProt P31652); assay: IC50 value was evaluated using [3H]citalopram (radioligand) on serotonin transporter in rat striatum.; format: tissue-based
Sodium-dependent serotonin transporter (Rattus norvegicus, UniProt P31652), sequence (P31652 whole entry): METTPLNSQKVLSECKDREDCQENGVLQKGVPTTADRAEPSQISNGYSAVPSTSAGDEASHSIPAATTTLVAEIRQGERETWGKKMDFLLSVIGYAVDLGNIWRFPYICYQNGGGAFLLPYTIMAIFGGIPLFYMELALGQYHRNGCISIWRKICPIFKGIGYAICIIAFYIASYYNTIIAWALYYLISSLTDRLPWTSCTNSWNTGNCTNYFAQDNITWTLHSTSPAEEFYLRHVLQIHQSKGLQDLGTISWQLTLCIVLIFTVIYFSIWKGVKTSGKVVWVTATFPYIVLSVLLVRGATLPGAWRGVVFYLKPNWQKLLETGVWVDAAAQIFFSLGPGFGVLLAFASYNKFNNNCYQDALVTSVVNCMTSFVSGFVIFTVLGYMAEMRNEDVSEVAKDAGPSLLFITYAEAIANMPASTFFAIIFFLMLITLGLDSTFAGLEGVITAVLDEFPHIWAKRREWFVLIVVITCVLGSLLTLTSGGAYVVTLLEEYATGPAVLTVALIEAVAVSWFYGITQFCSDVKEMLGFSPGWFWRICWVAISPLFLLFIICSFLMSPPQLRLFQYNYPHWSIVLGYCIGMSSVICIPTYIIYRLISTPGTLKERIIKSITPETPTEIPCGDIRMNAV

T1 sequence (Q01959 whole entry): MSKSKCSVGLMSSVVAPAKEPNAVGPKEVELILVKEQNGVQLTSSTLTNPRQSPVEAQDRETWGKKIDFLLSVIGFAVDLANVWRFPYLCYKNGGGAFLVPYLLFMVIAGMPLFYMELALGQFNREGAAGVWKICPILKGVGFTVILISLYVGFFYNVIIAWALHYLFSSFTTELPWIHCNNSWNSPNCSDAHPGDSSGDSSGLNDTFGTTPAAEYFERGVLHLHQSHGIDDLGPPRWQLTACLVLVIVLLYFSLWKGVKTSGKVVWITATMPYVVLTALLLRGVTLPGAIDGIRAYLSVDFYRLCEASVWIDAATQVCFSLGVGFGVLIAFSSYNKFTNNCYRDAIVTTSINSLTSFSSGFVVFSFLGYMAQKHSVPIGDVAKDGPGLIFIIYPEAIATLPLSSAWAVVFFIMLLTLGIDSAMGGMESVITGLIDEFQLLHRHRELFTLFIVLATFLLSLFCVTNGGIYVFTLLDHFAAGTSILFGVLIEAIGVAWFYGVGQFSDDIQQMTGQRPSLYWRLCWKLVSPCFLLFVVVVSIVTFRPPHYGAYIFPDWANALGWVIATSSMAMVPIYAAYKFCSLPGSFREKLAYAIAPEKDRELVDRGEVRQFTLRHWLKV
Sodium-dependent serotonin transporter (Homo sapiens, UniProt P31645), sequence (P31645 whole entry): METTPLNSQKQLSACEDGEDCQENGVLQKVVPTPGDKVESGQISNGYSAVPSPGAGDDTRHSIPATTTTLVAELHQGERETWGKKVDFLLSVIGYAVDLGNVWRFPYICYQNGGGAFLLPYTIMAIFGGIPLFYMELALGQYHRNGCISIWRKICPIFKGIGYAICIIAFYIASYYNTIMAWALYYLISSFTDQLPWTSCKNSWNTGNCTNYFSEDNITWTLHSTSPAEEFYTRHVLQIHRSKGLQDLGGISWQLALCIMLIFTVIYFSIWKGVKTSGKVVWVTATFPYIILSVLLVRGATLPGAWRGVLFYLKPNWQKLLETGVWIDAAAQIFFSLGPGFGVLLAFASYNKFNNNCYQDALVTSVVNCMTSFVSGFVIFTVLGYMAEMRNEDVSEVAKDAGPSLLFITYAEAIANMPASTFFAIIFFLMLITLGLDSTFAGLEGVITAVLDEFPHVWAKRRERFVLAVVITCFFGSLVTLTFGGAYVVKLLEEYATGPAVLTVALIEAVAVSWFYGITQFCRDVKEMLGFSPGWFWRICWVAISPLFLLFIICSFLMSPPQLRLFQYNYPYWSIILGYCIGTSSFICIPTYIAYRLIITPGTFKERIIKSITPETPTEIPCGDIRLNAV
Sodium-dependent dopamine transporter (Rattus norvegicus, UniProt P23977), sequence (P23977 whole entry): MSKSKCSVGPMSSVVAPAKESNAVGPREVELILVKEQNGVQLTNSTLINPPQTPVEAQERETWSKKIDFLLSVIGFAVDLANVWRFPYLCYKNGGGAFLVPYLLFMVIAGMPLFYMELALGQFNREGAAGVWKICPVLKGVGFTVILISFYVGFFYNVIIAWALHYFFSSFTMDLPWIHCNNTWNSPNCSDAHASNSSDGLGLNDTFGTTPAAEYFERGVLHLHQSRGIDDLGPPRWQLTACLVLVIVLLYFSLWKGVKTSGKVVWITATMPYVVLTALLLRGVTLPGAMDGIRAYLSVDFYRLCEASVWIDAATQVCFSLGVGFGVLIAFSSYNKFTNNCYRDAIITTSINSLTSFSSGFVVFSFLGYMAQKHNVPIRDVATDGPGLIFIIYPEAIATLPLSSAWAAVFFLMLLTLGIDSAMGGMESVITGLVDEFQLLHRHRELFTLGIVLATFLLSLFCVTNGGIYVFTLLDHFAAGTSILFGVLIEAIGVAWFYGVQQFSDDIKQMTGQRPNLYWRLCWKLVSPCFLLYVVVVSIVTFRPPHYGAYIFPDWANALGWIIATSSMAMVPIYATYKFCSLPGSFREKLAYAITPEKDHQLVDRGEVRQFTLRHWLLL

| SMILES | IC50 [1] [nM] | IC50 [2] [nM] | IC50 [3] [nM] | IC50 [4] [nM] | IC50 [5] [nM] |
| --- | --- | --- | --- | --- | --- |
| O=C(CC1CCN(Cc2ccc(F)cc2)CC1)NC(c1ccccc1)c1ccccc1 | 3210 | 49200 |  |  |  |
| Fc1ccc(CN2CCC(CCOC(c3ccccc3)c3ccccc3)CC2)cc1 | 37.6 |  |  |  |  |
| Fc1ccc(C(OCCC2CCN(Cc3ccccc3)CC2)c2ccc(F)cc2)cc1 | 35 |  |  |  |  |
| Fc1ccc(CN2CCC(CCNC(c3ccccc3)c3ccccc3)CC2)cc1 | 30 | 5850 | 9.4 | 32 | 585 |
| Fc1ccc(C(NCCC2CCN(Cc3ccccc3)CC2)c2ccc(F)cc2)cc1 | 33 | 10700 |  | 58 |  |

— ChEMBL document CHEMBL1131067, “Tolerance in the replacement of the benzhydrylic O atom in 4-[2-(diphenylmethoxy)ethyl]-1-benzylpiperidine derivatives by an N atom: development of new-generation potent and selective N-analogue molecules for the dopamine transporter” (J Med Chem, 1998)
